# Measured values as given in ChEMBL document CHEMBL4513216, “Probing the Open Global Health Chemical Diversity Library for Multistage-Active Starting Points for Next-Generation Antimalarials” (ACS Infect Dis, 2020).
# Test: Toxicity liver stage against HepG2, at 10uM
# Assay type: cell-based
# Set-up: test concentration 10 uM, cell line HepG2-A16-CD81EGFP
# Settings: human, HepG2-A16-CD81EGFP cells; read-out: INHIBITION
# How it was run: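 Uninfected HepG2-A16-CD81EGFP cells, 3 × 10^3 per well, 1536-well, plated on prespotted compound at 10 μM final, parasite-free screening media added to match infected plates; puromycin 10 μM positive, DMSO 0.5% negative; run in parallel with 48 h PbLuc assay at 37 °C, 5% CO2; viability by CellTiter-Glo luminescence, normalized to controls.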
row,SMILES,cytotoxicity at 10 µM
1,CN(CC(=O)N1CCc2[nH]c3ccc(F)cc3c2C1)CC1OCCO1,6.19%
2,Cc1nc(N2CCN(C)CC2)ncc1C(=O)N1CCN(C)CC1,3.85%
3,COc1ccc(C(=O)N2CC(=O)N(C3CCC3)CC(O)C2)cc1OC (stereo not given),4.35%
4,CN1C(=O)COc2cc(NC(=O)CCc3nc4cccnc4[nH]3)ccc21,-4.13%
5,Cc1ccc(C)c(S(=O)(=O)NCCNc2ccc(-n3cccc3)nn2)c1,1.77%
6,CCn1cc2c(n1)C(COCC1CC1)CN(C(=O)c1cnoc1C)C2 (stereo not given),17.5%
7,CN(C)CC(=O)N1CCc2ncnc(-c3ccoc3)c2CC1,-7.36%
8,O=C(NCCc1ccccc1)N1CC[C@@H]2CNS(=O)(=O)[C@@H]2CC1,-5.12%
9,O=C(Cc1ccc2c(c1)OCC2)Nc1nn[nH]n1,0.548%
10,CCn1ccc(NC(=O)CN2C(=O)C(C)(C)c3ccccc32)n1,-16.9%
11,CCC(c1ccccc1)c1nn2c(CN(CC)CC)nnc2s1 (stereo not given),7.79%
12,COC(=O)c1cccc(NS(=O)(=O)c2cnc(NC(C)=O)s2)c1,7.21%
13,Cc1cn[nH]c1C1COCCN1C(=O)c1cc(F)ccc1F (stereo not given),-0.658%
14,COCC(=O)N1CCCCC1c1nc(CN(C)C(C)=O)cc(N(C)C)n1 (stereo not given),3.37%
15,CC1(c2ncc(CN3CCN(c4ncccn4)CC3)cn2)CCCCO1 (stereo not given),1.16%
16,CCNC(=O)C1(Cc2cc(-c3ccc(C)cc3)no2)CCCN(C)C1 (stereo not given),7.9%
17,CNC(=O)C1CN(c2ccnc(C)n2)CCN(C2CCOCC2)C1 (stereo not given),-0.762%
18,COCC(=O)N1CCCCC1c1nc(C)c2c(n1)N(CC1CC1)C(=O)C2 (stereo not given),10.5%
19,CCCNS(=O)(=O)c1cc2c3c(c1)c(C)cc(=O)n3CCC2,3.94%
20,O=C(O)c1ccccc1-n1cnc(CN2CCCc3ccccc32)c1,6.58%
21,CN(C)C(=O)Cn1c(C2CC2)c(CN2CCSCC2)c2cccnc21,4.06%
22,Cc1cc(-c2c[nH]nc2C2CCCCN2C(=O)c2ccccc2)on1 (stereo not given),7.9%

row,SMILES,cytotoxicity at 10 µM
1,Nc1nccc(C2CCCN(CC3CC3)C2)n1 (stereo not given),0.631%
2,Cn1cc(CN2CCOC(c3nccnc3-c3cccc(F)c3)C2)cn1 (stereo not given),8.12%
3,O=C(C1CC1)N1CCC(c2nc(O)c3c(n2)CCN(C2CCCC2)C3)C1 (stereo not given),4.66%
4,CN1CCC2(CC1)CNC(=O)c1ccccc1O2,-1.24%
5,Cn1ccc(CS(=O)(=O)Cc2cccc(F)c2)cc1=O,6.83%
6,Cc1cccc(OCC(=O)NS(=O)(=O)Cc2ccccc2)c1,0.224%
7,Cc1ccc(N2CCC(NC(C)c3cccs3)CC2)nc1 (stereo not given),-9.64%
8,CCc1cnc(CN(C)C(=O)Nc2cnc3c(c2)c(C)nn3C)s1,2.37%
9,Cc1nn(C)c(C)c1C1CCCN1C(=O)c1ccc(C(N)=O)s1 (stereo not given),-1.52%
10,COc1cc(Cl)ccc1C(=O)NCc1n[nH]c(C)n1,-4.07%
11,O=C(CCc1ccsc1)NCC1CCN(C2CC2)C1 (stereo not given),2.63%
12,Cc1c(C(=O)N2CCCOCC2)nnn1-c1cccc2cnccc12,11.8%
13,Cc1c(C(=O)N2CC(O)C2)nnn1-c1cccc2cnccc12,3.04%
14,CCc1nc(C(=O)N(CC)CC(=O)Nc2cc(Cl)ccc2C)c[nH]1,8.44%
15,Cc1cnc(CN(C)C2CCN(Cc3cnc(C)s3)C2)o1 (stereo not given),-0.0499%
16,CCN1CCC(NC(=O)NC2CCOc3ccc(Br)cc32)CC1 (stereo not given),-1.15%
17,CCOC(C)c1nc(CN2CCC(NC(C)C)CC2)cs1 (stereo not given),1.1%
18,COC(=O)c1ccoc1CN(C)CC(=O)N(C)C,3.39%
19,Cc1noc(C(C)Nc2ccc(N3CCOCC3)cc2C)n1 (stereo not given),-3.92%
20,Cc1nnc(CN(C)CCCOc2ccc(Cl)cc2)o1,-1.69%
21,Cn1nc(Br)c2c(NCCSCCCO)ncnc21,14.5%
22,O=C(c1ccc(=O)[nH]n1)N(CCO)Cc1cc(Br)ccc1F,7.56%

row,SMILES,cytotoxicity at 10 µM
1,COc1ccc(OC)c(-n2nnnc2SCC2CCCN(C)C2)c1 (stereo not given),1.28%
2,Cc1ccc(S(=O)(=O)NC(=O)COc2ccc(CC#N)cc2)s1,2.52%
3,COC(=O)c1cccc(CN(C)Cc2ncnn2C)c1C#N,-4.23%
4,CCCC1c2ccccc2CCN1CCS(C)(=O)=O (stereo not given),-0.846%
5,N#Cc1ccc(F)c(CN2CCNC(=O)C2c2cccs2)c1 (stereo not given),11.5%
6,COc1ccc(C)cc1CN(C)CCCNS(C)(=O)=O,-43.2%
7,CC(C)CC(C)NCCCN1CCCN(C)CC1 (stereo not given),24.7%
8,CC(C)CNC(=O)Nc1ccc(CN2CCOC2=O)cc1,10.2%
9,CCOCC1CN(S(=O)(=O)Cc2ccccc2)Cc2nccn2C1 (stereo not given),-105%
10,CCC1=N[C@@]2(CC[C@@H]3CN(CC)C[C@@H]32)C(=O)N1C,-102%
11,Cc1cccc(CN2CCn3cc(CNC(=O)CC4CC4)nc3C2)n1,-73.2%
12,O=C(c1cccs1)N1CCc2ncc(Cn3cncn3)n2CC1,-89.8%
13,Cn1cc(CN2CCCC3(CCN(c4cccnc4)C3=O)C2)cn1 (stereo not given),-74.9%
14,CC(C)NC(=O)C1CN(C(=O)N2CCCC2)CC12CCOCC2 (stereo not given),1.08%
15,CCc1ncc2c(n1)CN(c1nccc(C3CCCC3)n1)C2,-1.16%
16,Cc1ccc(CN2C[C@H]3OC(=O)N(Cc4ccccn4)[C@H]3C2)o1,4.16%
17,CSCc1noc(CNC(=O)C2CCN(C(=O)C3CC3)CC2)n1,11.5%
18,Cc1ccc(N2CCCN(CC3CC3)C(C(C)C)C2)nn1 (stereo not given),13.3%
19,CCCNc1ncc(C2CC(=O)NCc3nc4ccccn4c32)cn1 (stereo not given),-3.69%
20,Cc1cc(NC(C)Cc2cccnc2)n2nccc2n1 (stereo not given),3.01%
21,C=C(C)COc1cccc(CN(C)C(C)c2ccncn2)c1 (stereo not given),-47.6%
22,COc1nccnc1N1CCC2(CC1)[C@H](O)C[C@@H]2OCCN(C)C,4.56%

row,SMILES,cytotoxicity at 10 µM
1,O=C(c1ccc(-c2cccc3c2CCNC3)o1)N1CCCCC1,3.67%
2,CN1CCCC(CCC(=O)N2CCc3[nH]c(-c4ccccc4)nc3C2)C1 (stereo not given),-4.13%
3,CCc1cc(N(C)CCc2c(C)n[nH]c2C)ncn1,-4.45%
4,CCC(NC(=O)C1CCN(C(=O)C2CC2)CC1)c1cn2cccnc2n1 (stereo not given),0.0482%
5,c1cc(CN2CCCC2)cc(-n2ccnc2-c2ccncc2)c1,-1.37%
6,COCCNc1cc(-c2ccccc2S(N)(=O)=O)c2cc[nH]c2n1,6.68%
7,c1cnn(CCC2CCN(Cc3ccc4[nH]ccc4c3)CC2)c1,-7.57%
8,O=C(CCn1cnnn1)N1CCCC(CO)(CCCc2ccccc2)C1 (stereo not given),2.74%
9,CCCOC1CCCN(Cc2nc(-c3cccs3)oc2C)C1 (stereo not given),-53.1%
10,O=C(N[C@@H]1CCN(C(=O)c2ccc(F)cc2Cl)C[C@H]1O)c1ccccn1,-0.0395%
11,CCCc1cc(NCc2nc(COC)no2)n2nccc2n1,-0.916%
12,COC(=O)c1ccc(CNC(=O)Cc2csc(C(C)=O)c2)cc1,5.03%
13,CCOc1ccccc1CN(CC)Cc1ccc(S(C)(=O)=O)cc1,-4.6%
14,CC(C)c1cc(=O)[nH]c(-c2ccccc2CN2CCCCCC2)n1,-2.1%
15,COc1ccc(F)c(-c2cc(C)nc(N)n2)c1,5.47%
16,CS(=O)(=O)N1CCCn2nc(CNc3cc(C#N)ccn3)cc2C1,-8.5%
17,COC(=O)c1cc(C)nc(N2CCN(Cc3cc(C(C)C)no3)CC2)n1,3.29%
18,CCc1cc(N[C@H]2CCC[C@H]2CO)n2nccc2n1,-10.1%
19,Cc1cc(C(F)(F)F)cc(=O)n1Cc1nc(C(C)C)no1,0.9%
20,CC(C)n1ccnc1C1CCN(C(=O)c2ccc(SCCO)cc2)CC1,-0.232%
21,Cc1nccn1Cc1nnc(C2CCCN(Cc3cccnc3)C2)n1C (stereo not given),-6.15%
22,Cc1ccc(CC(=O)N2CCCC(c3ccn[nH]3)C2)cn1 (stereo not given),0.691%

row,SMILES,cytotoxicity at 10 µM
1,CNc1nc(CNC(=O)Nc2ccc([S+](C)[O-])c(F)c2)cs1 (stereo not given),-12.2%
2,CC(C)c1nc(C2CCCN2C(=O)c2ccc(C#N)cn2)no1 (stereo not given),-3.19%
3,Cc1nccn1C1CCCN(C(=O)COCC2CC2)C1 (stereo not given),-11.7%
4,O=C(O)c1c[nH]c2cc(NS(=O)(=O)c3cccc(Cl)c3F)ccc12,-10.5%
5,Cc1ccc(C)c(CNC(=O)NC(C)(C(=O)O)c2ccco2)c1 (stereo not given),-10.8%
6,CN(Cc1cccc(F)c1)C1CCN(CCc2ccccn2)CC1,-5.38%
7,Cc1ccc(C(=O)N2CCN(CCC(C)(C)C)CC2)c(=O)[nH]1,-6.95%
8,NC(=O)CC1CCN(C(=O)CCOc2ccc(Cl)cc2)CC1,-7.98%
9,CCCNC(=O)CN1CCN(Cc2csc(C(C)(C)C)n2)CC1,-7.88%
10,Cc1ccc(-c2nc(CN3CCc4nn(C)c(=O)cc4C3)no2)cc1,-8.38%
11,COc1cccc(Nc2nc(C3CCNCC3)c3sc(C)c(C)n23)c1,4.24%
12,COc1ccc(C(CNS(=O)(=O)c2cn(C)nc2C)N2CCCC2)cc1 (stereo not given),4.11%
13,Cc1cccc(CS(=O)(=O)c2nnc([C@@H](N)Cc3ccccc3)o2)c1,7.09%
14,Cc1ccc(CN2CCCC3(CCN(S(C)(=O)=O)C3)C2)o1 (stereo not given),2.21%
15,O=C(c1cscn1)N1CCc2ncc(CN3CCCC3)n2CC1,-111%
16,COCCNC(=O)[C@H]1C[C@@H]2CCN(CCc3ccccc3)C[C@@H]2O1,-74.5%
17,Cc1ccc(N2CCO[C@H]3CN(Cc4ccncc4)C[C@H]32)nn1,1.23%
18,CC(C)N1CCC2(CCCN(C(=O)c3cncn3C)C2)CC1,-0.0499%
19,Cn1cc(CN2CC[C@@H]3[C@@H]2CCN3C(=O)Cc2cccc(F)c2)cn1,-80%
20,COCCN1CCN(Cc2ccco2)Cc2ccc(C)nc21,0.657%
21,CN(Cc1cn2c(n1)CN(c1ncc(F)cn1)CC2)Cc1ccco1,3.96%
22,O=C(c1ccncc1F)N1C[C@@H]2CC[C@H]1CN(Cc1cccnc1)C2,3.01%
